The source of these data is ChEMBL document CHEMBL1124415, “Acrylamide derivatives as antiallergic agents. 2. Synthesis and structure-activity relationships of N-[4-[4-(diphenylmethyl)-1-piperazinyl]butyl]-3-(3-pyridyl)acryl amides” (J Med Chem, 1989).

Structures are written as SMILES.

Assay type in all cases: functional
Test [1] deals with Rattus norvegicus. The test can be described thus: Antiallergic activity determined by passive cutaneous anaphylaxis assay upon peroral administration of 20 mg/kg in rat. As to conditions: route oral.
The subject of test [2] is Rattus norvegicus. Kind of test: Antiallergic activity by passive cutaneous anaphylaxis assay upon peroral administration of 20 mg/kg in rat. The settings on record: route oral.
The species named for another test is Cavia porcellus. Kind of test: Anti-histaminic activity was measured in guinea pig trachea. Summed up:
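Zig-zag guinea pig tracheal strips; histamine dose-response curves obtained before and 60 min after adding test compound.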

The species entered for the next test is Homo sapiens. The test can be described thus: Inhibitory activity against histamine release in human basophil. Summed up:
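Basophils from nonallergic human volunteers, washed in Tris-A buffer pH 7.4 (first wash with 4 mM EDTA), resuspended at 5-10 × 10^6 leukocytes/mL in Tris-ACM pH 7.6; preincubated with compound 15 min at 37 °C, then 45 min with anti-human IgE.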

The species entered for test [3] is Rattus norvegicus. Kind of test: ED50 value was measured in rat passive cutaneous anaphylaxis (PCA) by linear regression analysis.

Consider `Cc1ccc(C(c2ccccc2)N2CCN(CCCCNC(=O)/C=C/c3cccnc3)CC2)cc1C` (stereo not drawn), for which the inhibition in vivo (in general, the relative decrease from the control value, in per cent) at 20 mg/kg with Rattus norvegicus [1] was found to be 5.4%.
The compound `COc1ccc(/C=C/C(=O)NCCCCN2CCN(C(c3ccccc3)c3ccccc3)CC2)cn1` returned an inhibition in vivo at 20 mg/kg in the test with Rattus norvegicus [1] of 41%.
The same measure, in the same setting: the result for `CCC/C(=C\c1cccnc1)C(=O)NCCCCN1CCN(C(c2ccccc2)c2ccccc2)CC1` reads 44.2%.
The same measure, in the same setting: as for `CCCCc1ccc(/C=C/C(=O)NCCCCN2CCN(C(c3ccccc3)c3ccccc3)CC2)cn1`, the figure is 22.2%; as for `Cc1ccc(C(c2ccc(C)cc2)N2CCN(CCCCNC(=O)/C=C/c3cccnc3)CC2)cc1`, 20.2%.
On to `CN1CCC(=C2c3ccccc3CC(=O)c3sccc32)CC1` [KETOTIFEN], for which the median effective dose (ED50) – broadly, the dose that gives a 50% effect, or the effect in half of the subjects – in the test with Rattus norvegicus [2] turned out to be 16.3 mg/kg. The IC50 – broadly, the concentration needed to halve the response being measured – is 1.6 nM in the test filed under Cavia porcellus and over 100000 nM in the test filed under Homo sapiens.
As for `Cc1ncc(/C=C/C=C/C(=O)NCCCCN2CCN(C(c3ccccc3)c3ccccc3)CC2)c(CO)c1O`, the inhibition in vivo at 20 mg/kg with Rattus norvegicus [1] was determined as 16.4%.
On the same count and under the same terms, the result for `Cc1ccc(/C=C/C(=O)NCCCCN2CCN(C(c3ccccc3)c3ccccc3)CC2)c(C)n1` reads 66.8%; that for `CCCCCOc1ccc(/C=C/C(=O)NCCCCN2CCN(C(c3ccccc3)c3ccccc3)CC2)cn1`, 14.9%; that for `O=C(/C=C/c1cccnc1)NCCCCN1CCC(C(O)(c2ccccc2)c2ccccc2)CC1`, 35.1%.
Still for that read-out and setting: the result for `O=C(/C=C/c1cccnc1)NCCCCN1CCC(=C(c2ccccc2)c2ccccc2)CC1` reads 85.9%; that for `CC/C(=C\c1cccnc1)C(=O)NCCCCN1CCN(C(c2ccccc2)c2ccccc2)CC1`, 67.8%.
Consider `COc1cncc(/C=C/C(=O)NCCCCN2CCN(C(c3ccccc3)c3ccccc3)CC2)c1`, for which, in the test with Rattus norvegicus [1], the inhibition in vivo at 20 mg/kg came out at 7.6%.
`O=C(/C=C/c1ccc(-c2ccccc2)nc1)NCCCCN1CCN(C(c2ccccc2)c2ccccc2)CC1` displayed an inhibition in vivo at 20 mg/kg with Rattus norvegicus [1] of 3.2%.
`Cc1cccc(C(c2ccccc2)N2CCN(CCCCNC(=O)/C=C/c3cccnc3)CC2)c1` (stereo not drawn) gave an inhibition in vivo at 20 mg/kg in the test with Rattus norvegicus [1] of 19%.
As for `O=C(/C=C/C=C/c1cccnc1)NCCCN1CCN(C(c2ccccc2)c2ccccc2)CC1`, 20 mg/kg produced 40.4% inhibition in vivo with Rattus norvegicus [1].
In turn, `Cc1ccc(CCC(=O)NCCCCN2CCN(C(c3ccccc3)c3ccccc3)CC2)cn1` gave an inhibition in vivo at 20 mg/kg with Rattus norvegicus [1] of 24.9%.
The same measure, in the same setting: the result for `O=C(/C=C/c1cncc(F)c1)NCCCCN1CCN(C(c2ccccc2)c2ccccc2)CC1` reads 65%; that for `C/C(=C\C(=O)NCCCCN1CCN(C(c2ccccc2)c2ccccc2)CC1)c1cccnc1`, 52.2%.
Still for that read-out and setting: the result for `CCCOc1ccc(/C=C/C(=O)NCCCCN2CCN(C(c3ccccc3)c3ccccc3)CC2)cn1` reads 7.5%.
In the case of `Cc1ncccc1/C=C/C(=O)NCCCCN1CCN(C(c2ccccc2)c2ccccc2)CC1`, the inhibition in vivo at 20 mg/kg in the test on Rattus norvegicus [1] is 68.8%.
On the same count and under the same terms, the result for `O=C(/C=C/c1cncc(Br)c1)NCCCCN1CCN(C(c2ccccc2)c2ccccc2)CC1` reads 47.5%.
On the same count and under the same terms, as for `O=C(/C=C/c1ccc(Oc2ccccc2)nc1)NCCCCN1CCN(C(c2ccccc2)c2ccccc2)CC1`, the figure is 45.6%; as for `O=C(NCCCCN1CCN(C(c2ccccc2)c2ccccc2)CC1)/C(=C/c1cccnc1)c1ccccc1`, 58%.
Still for that read-out and setting: as for `O=C(/C=C/c1cccnc1)NCCCCN1CCC(OC(c2ccccc2)c2ccccc2)CC1`, the figure is 42.2%.
The compound `O=C(CCc1cccnc1)NCCCCN1CCN(C(c2ccccc2)c2ccccc2)CC1` had an inhibition in vivo at 20 mg/kg in the test on Rattus norvegicus [1] of 28.1%.
The compound `Cc1ccc(/C=C/C=C/C(=O)NCCCN2CCN(C(c3ccccc3)c3ccccc3)CC2)cn1` had an inhibition in vivo at 20 mg/kg in the test on Rattus norvegicus [2] of 35.8%.
In the test on Rattus norvegicus [1], `Cc1ccc(/C=C/C(=O)NCCCCN2CCN(C(c3ccccc3)c3ccccc3)CC2)cn1` [TAGORIZINE] gave an inhibition in vivo at 20 mg/kg of 81.9%. The 50% inhibitory concentration (IC50) in the test filed under Cavia porcellus came to 120 nM; in the test listed under Homo sapiens, 34000 nM. Also, in the test listed under Rattus norvegicus [3], the 50% effect level (ED50) was put at a dose of 3.3 mg/kg.
In the test with Rattus norvegicus [1], `CNc1ncccc1/C=C/C(=O)NCCCCN1CCN(C(c2ccccc2)c2ccccc2)CC1` returned an inhibition in vivo at 20 mg/kg of 45.2%.
Compound `CC(C)c1ccc(/C=C/C(=O)NCCCCN2CCN(C(c3ccccc3)c3ccccc3)CC2)cn1` had an inhibition in vivo at 20 mg/kg with Rattus norvegicus [1] of 38.9%.
Still for that read-out and setting: the result for `O=C(/C=C/c1ccc(Cl)nc1)NCCCCN1CCN(C(c2ccccc2)c2ccccc2)CC1` reads 49.3%; that for `CCOc1ccc(/C=C/C(=O)NCCCCN2CCN(C(c3ccccc3)c3ccccc3)CC2)cn1`, 33.9%.
On the same count and under the same terms, as for `Cc1ccc(/C=C/C(=O)NCCCCN2CCC(=C(c3ccccc3)c3ccccc3)CC2)cn1`, the figure is 99.5%; as for `Cc1cc(/C=C/C(=O)NCCCCN2CCN(C(c3ccccc3)c3ccccc3)CC2)cnc1C`, 40.5%; as for `CCSc1ccc(/C=C/C(=O)NCCCCN2CCN(C(c3ccccc3)c3ccccc3)CC2)cn1`, 18.6%.
The compound `COc1ccc(C(c2ccccc2)N2CCN(CCCCNC(=O)/C=C/c3cccnc3)CC2)cc1` (stereo not drawn) registered an inhibition in vivo at 20 mg/kg in the test on Rattus norvegicus [1] of 40.9%.
On the same count and under the same terms, the result for `Cc1ncc(/C=C/C=C/C(=O)NCCCN2CCN(C(c3ccccc3)c3ccccc3)CC2)c(CO)c1O` reads 9.8%.
In the test on Rattus norvegicus [1], `O=C(/C=C/c1cccnc1)NCCCCN1CCN(C(c2ccc(Cl)cc2)c2ccc(Cl)cc2)CC1` displayed an inhibition in vivo at 20 mg/kg of 5.4%.
Still for that read-out and setting: the result for `Cc1ncc(/C=C/C(=O)NCCCCN2CCN(C(c3ccccc3)c3ccccc3)CC2)c2c1OC(C)(C)OC2` reads 17%; that for `O=C(/C=C/c1cccnc1Cl)NCCCCN1CCN(C(c2ccccc2)c2ccccc2)CC1`, under 39.3%.
Same read-out and setting: as for `Cc1ccc(C(c2ccccc2)N2CCN(CCCCNC(=O)/C=C/c3ccc(C)nc3)CC2)cc1` (stereo not drawn), the figure is 73.9%; as for `Cc1ccc(/C=C/C=C/C(=O)NCCCCN2CCN(C(c3ccccc3)c3ccccc3)CC2)cn1`, 68.8%; as for `CCCc1ccc(/C=C/C(=O)NCCCCN2CCN(C(c3ccccc3)c3ccccc3)CC2)cn1`, 44.4%.
The same measure, in the same setting: the result for `C/C(=C\c1ccc(C)nc1)C(=O)NCCCCN1CCN(C(c2ccccc2)c2ccccc2)CC1` reads 58.2%; that for `O=C(/C=C/c1cccnc1)NCCCCN1CCN(C(c2ccccc2)c2ccccc2)CC1`, 62.3%; that for `O=C(/C=C/c1cncc(O)c1)NCCCCN1CCN(C(c2ccccc2)c2ccccc2)CC1`, 28.8%.
The compound `O=C(/C=C/c1cncc(Cl)c1)NCCCCN1CCN(C(c2ccccc2)c2ccccc2)CC1` displayed an inhibition in vivo at 20 mg/kg in the test with Rattus norvegicus [1] of 66.4%.
On the same count and under the same terms, the result for `O=C(/C=C/C=C/c1cccnc1)NCCCCN1CCN(C(c2ccccc2)c2ccccc2)CC1` reads 66.4%; that for `Cc1ncc(/C=C/C(=O)NCCCCN2CCN(C(c3ccccc3)c3ccccc3)CC2)c(CO)c1O`, 53.7%; that for `O=C(/C=C/c1cccnc1)NCCCCN1CCN(C(c2ccccc2)c2ccc(Cl)cc2)CC1` (stereo not drawn), 19.9%.
As to `C/C(=C\c1cccnc1)C(=O)NCCCCN1CCN(C(c2ccccc2)c2ccccc2)CC1`, in the test on Rattus norvegicus [1], the inhibition in vivo at 20 mg/kg turned out to be 78.9%.
`Cc1ccc(C(c2ccccc2)N2CCN(CCCCNC(=O)/C=C/c3cccnc3)CC2)cc1` (stereo not drawn) came in with an inhibition in vivo at 20 mg/kg in the test with Rattus norvegicus [1] of 82.9%.
The same measure, in the same setting: as for `O=C(/C=C/c1cccnc1)NCCCCN1CCN(C(c2ccccc2)c2ccc(F)cc2)CC1` (stereo not drawn), the figure is 53.8%.
